Experimental data from article PMC4948672 (Cancer research, 2015).
Several values for one entry are separate records, joined by “and”; a condition that tells them apart may be missing. Equal entries are not always repeated.

What was measured:
[1] = test system: 12 stimulated primary human co-cultured cell types; assay: BioMAP panel of stimulated primary co-cultured cell types; assay type: cell-based
How it was run: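 BioMAP profiling in four human haematopoietic co-culture systems, each treated with test compound: Sag and LPS (peripheral blood mononuclear cells with venular endothelial cells), BT (B cells with peripheral blood mononuclear cells), and IMphg (venular endothelial cells with M1 macrophages). Marker protein read-outs were monitored.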

[2] = test system: KASUMI-1, MOLM13 and SEM cells; assay: WST1 proliferation/survival assay, single agents and combinations; assay type: cell-based, human; settings: for activity alone in WST1 assay: single agent, different for each cell line
CBP/p300 HAT activity = settings: cited from earlier work
5HT1 = settings: both stereoisomers; low µM region
MLL-AF9+ AML cells [3] = assay: cell surface marker expression after liquid culture exposure; assay type: cell-based, mouse; settings: 5 µM, 3 days
[4] = test system: bromodomains of the BET family members; assay: BLI selectivity screen, panel of 42 bromodomains; assay type: binding; settings: only BET family identified among 42 bromodomains
full-length CBP [5] = biological target: T1, full-length CBP (Homo sapiens, UniProt Q92793); assay type: cell-based; settings: NanoBRET dose response
BRD4(1) = BRD4(1) (Homo sapiens, UniProt O60885); assay: isothermal titration calorimetry; assay type: binding
α1A = α1A (Homo sapiens, UniProt P35348); settings: both stereoisomers; low µM region
[6] = test system: peripheral CD34+ cells from healthy donors; assay: clonogenic growth of primary cells in methylcellulose; assay type: cell-based, human; settings: three healthy donors
How it was run: (§1)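 Primary human cells were grown in methylcellulose with test compound: CD34+ cells from healthy donors (n=3) or AML patient blasts (n=5). Colonies and cell numbers are expressed as mean percentage of vehicle-treated ±SD; ANOVA with Dunnett. Morphology was assessed by Giemsa-Wright stain after DMSO or 5 µM treatment.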

BRD4(2) [7] = biological target: T2, BRD4(2) (Homo sapiens, UniProt O60885); assay: isothermal titration calorimetry; assay type: binding
KASUMI-1 cells [8] = assay: apoptosis, 7-AAD/AnnexinV staining; assay type: cell-based, human; settings: prolonged exposure, day 5, liquid culture
[9] = test system: MLL-CBP immortalized murine bone marrow cells; assay: clonogenic growth and replating in methylcellulose; assay type: cell-based, mouse; settings: more apparent upon re-plating
How it was run: (§2)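 Methylcellulose colony formation with serial re-plating, using either MLL-CBP immortalized murine bone marrow progenitors or MLL-AF9 leukemic blasts treated with test compound. Colonies are expressed as mean percentage of vehicle-treated ±SD, n=2; ANOVA with Dunnett multiple comparison.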

[10] = test system: primary murine MLL-AF9+ leukemic blasts; assay: clonogenic re-plating assay in methylcellulose; assay type: cell-based, mouse
How it was run: as §2

pharmacokinetic study = assay type: in vivo; settings: mice
p300 bromodomain = p300 bromodomain (Homo sapiens, UniProt Q09472); assay: isothermal titration calorimetry; assay type: binding; settings: read-out: dissociation constant (KD); ITC, in solution
MOLM13 = assay: clonogenic growth in methylcellulose; assay type: cell-based, human; settings: dose dependent
How it was run: (§3)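 Human leukemic cell lines were plated in methylcellulose with different doses of test compound, and colony growth was scored. Counts are mean percentage of vehicle-treated ±SD, n=3; ANOVA with Dunnett multiple comparison.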

[11] = test system: MLL-AF9 expressing blasts; assay: extreme limiting dilution analysis; assay type: cell-based, mouse; settings: 5µM for 3 days; vehicle 1/2.3
How it was run: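 MLL-AF9 leukemic blasts from diseased mice were exposed ex vivo to 5 µM test compound or DMSO for 3 days, then plated at limiting dilution (highest dose 10 cells). A limiting dilution model fitted on a log-fraction plot gave stem cell frequency with 95% confidence intervals. Groups were compared by an overall chi-square test.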

[12] = test system: 41 other members of the human bromodomain family; assay: temperature shift assay, selectivity panel; assay type: binding; settings: 41 other bromodomains
[13] = test system: primary blast cells from AML patients; assay: clonogenic growth of primary cells in methylcellulose; assay type: cell-based, human; settings: five AML patients
How it was run: as §1

full-length CBP [14] = biological target: T1, full-length CBP; assay type: cell-based; settings: GFP-tagged full-length CBP
CBP bromodomain [15] = biological target: T3, CBP bromodomain (Homo sapiens, UniProt Q92793); settings: read-out: IC50 displacing H3K56ac from the CBP binding site; AlphaScreen, H3K56ac peptide
p300 = p300 (Homo sapiens, UniProt Q09472); assay: ChIP-PCR of p300 occupancy at TNFSF13B and ID2; assay type: cell-based; settings: KASUMI-1, 3 µM
isolated CBP bromodomain = isolated CBP bromodomain (Homo sapiens, UniProt Q92793); assay: NanoBRET, NanoLuc CBP bromodomain / Halo-tagged Histone H3.3; assay type: cell-based; settings: read-out: cellular IC50, construct containing the bromodomain only
MOLM13 cells = assay: WST1 proliferation/survival assay, combination; assay type: cell-based, human; settings: combination with doxorubicin
[16] = test system: MLL-CBP immortalized murine bone marrow cells; assay: WST1 cytotoxicity assay; assay type: cell-based, mouse; settings: significant cytotoxicity only at high concentrations and prolonged exposure
How it was run: (§4)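 WST1 cytotoxicity assay. Cells were murine bone marrow cells immortalized by retroviral MLL-CBP expression, or MLL-AF9 leukemic blasts isolated from mice transplanted with bone marrow retrovirally expressing that oncogene. Signal was expressed as mean percentage of vehicle-treated cells ±SD, n=4; ANOVA with Dunnett multiple comparison.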

CBP bromodomain [17] = biological target: T3, CBP bromodomain; assay: temperature shift assay; assay type: binding
[18] = test system: 12 human cell lines that form visible colonies in methylcellulose; assay: clonogenic growth in methylcellulose, human leukemic cell line panel; assay type: cell-based; settings: all 12 colony-forming human leukemic lines
full-length GFP-BRD4 = full-length GFP-BRD4 (Homo sapiens, UniProt O60885); assay: NanoBRET, full-length BRD4; assay type: cell-based
BRD4(2) [19] = biological target: T2, BRD4(2); assay: temperature shift assay; assay type: binding; settings: second bromodomain of BRD4
CBP bromodomain [20] = biological target: T3, CBP bromodomain; assay type: binding; settings: read-out: dissociation constant (KD); ITC, in solution
KASUMI-1 = assay: clonogenic growth in methylcellulose; assay type: cell-based, human; settings: dose dependent
How it was run: as §3

SEM cells = assay: clonogenic growth in methylcellulose; assay type: cell-based, human; settings: dose dependent
How it was run: as §3

MLL-AF9+ AML cells [21] = assay: transplantation of pre-treated MLL-AF9+ AML cells into secondary recipients; assay type: in vivo, mice; settings: cells pre-treated 5 µM 3 days; 5-50 x 10^3 cells transplanted
How it was run: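 Leukemic blasts were taken from mice that developed AML after transplantation of bone marrow retrovirally expressing MLL-AF9. Blasts were treated ex vivo with 5 µM test compound or DMSO for 3 days. Limiting doses (50 000, 10 000, 5 000, 500 cells) went into irradiated syngeneic secondary recipients, n=4/5 per group. Disease-free survival was compared by log-rank (Mantel-Cox) test.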

[22] = test system: primary murine MLL-AF9+ leukemic blasts; assay: WST1 cytotoxicity assay; assay type: cell-based, mouse
How it was run: as §4

KASUMI-1 cells [23] = assay: cell cycle analysis by flow cytometry; assay type: cell-based, human; settings: day 2 and 3, more pronounced at day 6
CBP = CBP (Homo sapiens, UniProt Q92793); settings: BLI
H3K56ac peptide = assay: ITC

T3 sequence (Q92793 1085-1192 limits assumed): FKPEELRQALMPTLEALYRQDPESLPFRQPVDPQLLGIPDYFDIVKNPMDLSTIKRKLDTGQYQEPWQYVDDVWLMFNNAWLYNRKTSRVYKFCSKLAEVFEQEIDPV
Sequence of p300 (Q09472 whole entry): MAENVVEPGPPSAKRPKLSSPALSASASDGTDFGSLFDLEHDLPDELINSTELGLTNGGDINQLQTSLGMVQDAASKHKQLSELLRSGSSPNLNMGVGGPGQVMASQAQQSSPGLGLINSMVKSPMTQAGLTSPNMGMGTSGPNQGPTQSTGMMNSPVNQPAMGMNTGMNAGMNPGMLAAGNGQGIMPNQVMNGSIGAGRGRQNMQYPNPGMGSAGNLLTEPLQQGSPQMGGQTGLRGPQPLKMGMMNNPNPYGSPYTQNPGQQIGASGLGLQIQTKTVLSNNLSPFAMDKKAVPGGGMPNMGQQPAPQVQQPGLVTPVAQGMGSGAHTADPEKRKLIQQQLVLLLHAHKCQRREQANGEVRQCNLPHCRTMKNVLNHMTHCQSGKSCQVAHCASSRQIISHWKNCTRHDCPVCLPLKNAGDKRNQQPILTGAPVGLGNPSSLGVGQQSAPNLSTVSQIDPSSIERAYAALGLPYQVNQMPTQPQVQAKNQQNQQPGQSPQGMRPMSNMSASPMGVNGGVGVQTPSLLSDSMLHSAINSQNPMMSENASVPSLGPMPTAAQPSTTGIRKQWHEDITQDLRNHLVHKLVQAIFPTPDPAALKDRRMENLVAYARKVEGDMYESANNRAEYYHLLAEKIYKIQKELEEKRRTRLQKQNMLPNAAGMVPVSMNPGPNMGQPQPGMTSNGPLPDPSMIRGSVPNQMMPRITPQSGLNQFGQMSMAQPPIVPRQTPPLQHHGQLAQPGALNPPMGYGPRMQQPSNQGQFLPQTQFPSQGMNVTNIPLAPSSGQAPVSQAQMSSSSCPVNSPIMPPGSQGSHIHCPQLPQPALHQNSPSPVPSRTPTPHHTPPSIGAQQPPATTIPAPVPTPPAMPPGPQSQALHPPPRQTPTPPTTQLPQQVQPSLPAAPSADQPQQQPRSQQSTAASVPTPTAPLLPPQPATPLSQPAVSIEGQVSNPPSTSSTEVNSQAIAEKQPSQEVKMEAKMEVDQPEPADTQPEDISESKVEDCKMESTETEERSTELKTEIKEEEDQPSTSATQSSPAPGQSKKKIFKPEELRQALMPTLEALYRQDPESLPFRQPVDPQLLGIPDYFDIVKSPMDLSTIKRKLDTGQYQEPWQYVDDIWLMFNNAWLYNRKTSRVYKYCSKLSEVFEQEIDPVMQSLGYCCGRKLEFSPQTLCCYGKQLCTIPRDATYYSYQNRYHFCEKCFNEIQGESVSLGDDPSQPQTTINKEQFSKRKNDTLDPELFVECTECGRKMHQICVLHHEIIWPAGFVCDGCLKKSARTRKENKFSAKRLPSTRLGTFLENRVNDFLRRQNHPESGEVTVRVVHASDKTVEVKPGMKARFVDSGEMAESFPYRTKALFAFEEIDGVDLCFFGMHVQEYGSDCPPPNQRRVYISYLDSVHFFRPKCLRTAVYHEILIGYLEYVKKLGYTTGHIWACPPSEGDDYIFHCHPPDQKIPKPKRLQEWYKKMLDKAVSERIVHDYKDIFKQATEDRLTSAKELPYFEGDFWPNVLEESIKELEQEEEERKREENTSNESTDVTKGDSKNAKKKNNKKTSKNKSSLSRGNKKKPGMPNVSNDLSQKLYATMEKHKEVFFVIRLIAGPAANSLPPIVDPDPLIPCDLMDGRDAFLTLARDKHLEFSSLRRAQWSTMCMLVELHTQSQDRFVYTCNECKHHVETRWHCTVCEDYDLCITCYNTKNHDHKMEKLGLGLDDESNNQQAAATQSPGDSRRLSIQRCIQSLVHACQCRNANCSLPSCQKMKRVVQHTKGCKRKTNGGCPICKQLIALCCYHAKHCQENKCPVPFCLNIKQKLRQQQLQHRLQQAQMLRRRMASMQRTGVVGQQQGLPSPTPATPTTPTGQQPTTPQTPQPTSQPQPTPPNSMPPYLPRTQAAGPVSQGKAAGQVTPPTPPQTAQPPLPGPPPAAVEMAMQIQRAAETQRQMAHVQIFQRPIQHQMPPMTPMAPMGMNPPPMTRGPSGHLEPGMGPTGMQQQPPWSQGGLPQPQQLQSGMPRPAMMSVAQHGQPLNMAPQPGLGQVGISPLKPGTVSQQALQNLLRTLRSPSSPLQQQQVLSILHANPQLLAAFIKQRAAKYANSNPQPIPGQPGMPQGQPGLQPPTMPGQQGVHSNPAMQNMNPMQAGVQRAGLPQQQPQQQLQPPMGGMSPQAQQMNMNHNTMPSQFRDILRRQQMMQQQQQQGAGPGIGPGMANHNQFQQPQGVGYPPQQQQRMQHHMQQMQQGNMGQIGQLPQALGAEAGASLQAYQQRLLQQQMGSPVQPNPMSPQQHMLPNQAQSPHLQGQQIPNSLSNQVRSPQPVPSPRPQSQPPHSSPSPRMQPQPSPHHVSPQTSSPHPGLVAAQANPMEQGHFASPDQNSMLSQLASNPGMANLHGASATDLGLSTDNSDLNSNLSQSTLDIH
T1 sequence (Q92793 whole entry): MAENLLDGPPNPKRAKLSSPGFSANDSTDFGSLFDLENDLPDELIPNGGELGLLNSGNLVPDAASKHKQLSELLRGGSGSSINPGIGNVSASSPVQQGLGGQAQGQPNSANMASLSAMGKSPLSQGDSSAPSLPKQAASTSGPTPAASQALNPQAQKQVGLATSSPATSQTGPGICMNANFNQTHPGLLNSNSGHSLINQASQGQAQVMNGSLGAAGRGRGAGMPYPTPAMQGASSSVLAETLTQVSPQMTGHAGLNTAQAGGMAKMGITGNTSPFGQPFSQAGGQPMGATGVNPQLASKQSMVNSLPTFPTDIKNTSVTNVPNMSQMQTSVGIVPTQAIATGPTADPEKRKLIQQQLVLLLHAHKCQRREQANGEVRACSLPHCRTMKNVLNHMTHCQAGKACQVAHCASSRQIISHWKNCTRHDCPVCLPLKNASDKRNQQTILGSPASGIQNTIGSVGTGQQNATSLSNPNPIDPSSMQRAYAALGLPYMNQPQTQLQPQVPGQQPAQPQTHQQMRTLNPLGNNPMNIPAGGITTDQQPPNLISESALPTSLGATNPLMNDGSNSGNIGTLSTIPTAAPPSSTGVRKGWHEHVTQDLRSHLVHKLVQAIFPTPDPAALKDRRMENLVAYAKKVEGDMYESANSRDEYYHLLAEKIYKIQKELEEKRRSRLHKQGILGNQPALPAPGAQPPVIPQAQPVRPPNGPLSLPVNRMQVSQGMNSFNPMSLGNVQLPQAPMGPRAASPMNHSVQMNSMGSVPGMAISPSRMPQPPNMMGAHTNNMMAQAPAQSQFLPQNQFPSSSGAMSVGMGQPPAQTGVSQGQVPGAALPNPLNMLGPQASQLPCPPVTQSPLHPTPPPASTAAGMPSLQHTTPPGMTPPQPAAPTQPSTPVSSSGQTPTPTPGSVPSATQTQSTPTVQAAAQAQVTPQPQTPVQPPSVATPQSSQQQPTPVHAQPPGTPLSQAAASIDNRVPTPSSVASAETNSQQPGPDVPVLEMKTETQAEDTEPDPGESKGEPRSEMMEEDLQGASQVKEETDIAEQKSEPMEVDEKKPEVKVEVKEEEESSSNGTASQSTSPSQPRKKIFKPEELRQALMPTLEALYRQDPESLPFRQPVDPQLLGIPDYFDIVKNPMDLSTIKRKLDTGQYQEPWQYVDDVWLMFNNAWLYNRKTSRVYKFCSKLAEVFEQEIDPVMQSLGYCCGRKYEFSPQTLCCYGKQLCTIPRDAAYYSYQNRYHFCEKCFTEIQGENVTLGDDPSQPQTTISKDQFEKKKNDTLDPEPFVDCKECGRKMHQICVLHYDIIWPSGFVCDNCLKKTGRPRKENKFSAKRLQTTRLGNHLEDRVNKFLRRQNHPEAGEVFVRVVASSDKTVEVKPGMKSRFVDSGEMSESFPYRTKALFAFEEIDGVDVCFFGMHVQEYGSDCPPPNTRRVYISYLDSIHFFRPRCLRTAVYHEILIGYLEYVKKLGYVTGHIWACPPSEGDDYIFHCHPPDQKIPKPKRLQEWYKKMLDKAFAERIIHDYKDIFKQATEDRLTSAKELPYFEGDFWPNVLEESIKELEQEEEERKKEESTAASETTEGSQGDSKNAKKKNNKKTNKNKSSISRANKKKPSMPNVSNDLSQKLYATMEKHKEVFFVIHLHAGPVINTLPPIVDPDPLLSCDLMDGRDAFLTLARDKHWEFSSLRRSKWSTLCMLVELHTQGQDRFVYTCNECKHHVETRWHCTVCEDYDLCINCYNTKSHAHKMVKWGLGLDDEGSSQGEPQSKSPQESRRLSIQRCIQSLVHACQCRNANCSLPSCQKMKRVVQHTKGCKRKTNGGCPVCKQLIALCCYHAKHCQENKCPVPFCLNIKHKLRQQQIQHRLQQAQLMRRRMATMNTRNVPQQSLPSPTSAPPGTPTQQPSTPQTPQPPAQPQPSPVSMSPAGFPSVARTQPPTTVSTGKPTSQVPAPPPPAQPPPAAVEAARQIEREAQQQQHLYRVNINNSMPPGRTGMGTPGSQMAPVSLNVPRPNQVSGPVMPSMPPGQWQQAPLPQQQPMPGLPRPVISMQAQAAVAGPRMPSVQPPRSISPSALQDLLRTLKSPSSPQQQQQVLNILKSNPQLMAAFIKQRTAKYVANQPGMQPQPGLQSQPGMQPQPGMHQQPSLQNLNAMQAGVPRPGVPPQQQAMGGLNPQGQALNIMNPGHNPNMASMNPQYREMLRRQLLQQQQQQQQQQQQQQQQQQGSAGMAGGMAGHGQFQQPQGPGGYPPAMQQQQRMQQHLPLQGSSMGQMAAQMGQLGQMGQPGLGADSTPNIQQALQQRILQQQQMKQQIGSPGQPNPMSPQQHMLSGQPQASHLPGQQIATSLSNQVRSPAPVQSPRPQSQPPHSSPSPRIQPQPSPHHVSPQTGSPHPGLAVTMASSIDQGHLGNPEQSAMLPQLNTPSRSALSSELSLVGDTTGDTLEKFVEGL
Sequence of p300 bromodomain (Q09472 1049-1156 limits assumed): as the sequence (Q92793 1085-1192 limits assumed) above, with N47S, V73I, F93Y, A98S counted along it
Sequence of isolated CBP bromodomain (Q92793 1085-1192 limits assumed): as the sequence (Q92793 1085-1192 limits assumed) above
Sequence of CBP (Q92793 1085-1192 limits assumed): as above

## Cc1sc2c(c1C)C(c1ccc(Cl)cc1)=N[C@@H](CC(=O)OC(C)(C)C)c1nnc(C)n1-2 [JQ1, reference compound]
[1]
  expression of IL10: down-regulated
  expression of VCAM1/CD106: down-regulated
  secreted IgG: strongly down-regulated
[2]
  activity alone in WST1 assay: low nM activity

## COc1cccc2c1C(=O)c1c(O)c3c(c(O)c1C2=O)C[C@@](O)(C(=O)CO)C[C@@H]3O[C@H]1C[C@H](N)[C@H](O)[C@H](C)O1 [doxorubicin, reference compound]
[2]
  activity alone in WST1 assay: low nM activity

## CC1=NN(c2ccc(C(=O)O)cc2)C(=O)/C1=C\c1ccc(-c2cc(C)c(C)cc2[N+](=O)[O-])o1 [C646]
CBP/p300 HAT activity
  HAT inhibitory activity: low µM activity

## CCC(=O)N1CCOc2c(cc(-c3ccc(OC)c(OC)c3)cc2OC[C@H]2CCCN(C)C2)C1 [I-CBP112]
5HT1
  interaction in selectivity panel: weak interaction
MLL-AF9+ AML cells [3]
  c-Kit/CD117 expression: slightly decreased
  granulocyte marker Gr-1 expression: slightly decreased
[4]
  off-target activity in BLI screen: weak off-target activity
full-length CBP [5]
  effect on recruitment of full-length CBP to chromatin: no significant effect
BRD4(1); CBP over BRD4(1), from ITC KDs
  fold selectivity: 37 fold
BRD4(1); ITC
  Kd: 5.6 µM
α1A
  interaction in selectivity panel: weak interaction
[1]
  expression level of CCL2: no effect
  expression level of Selectin (CD62): no effect
  expression of IL10: down-regulated
  expression of VCAM1/CD106: down-regulated
  secreted IgG: up-regulated
[6]
  colony number in MC: did not affect
BRD4(2) [7]; CBP over BRD4(2), from ITC KDs
  fold selectivity: 132 fold
BRD4(2) [7]; ITC
  Kd: 20 µM
KASUMI-1 cells [8]
  apoptosis: signs of apoptosis
[9]
  clonogenic growth: significantly reduced
[10]
  self-renewal in clonogenic re-plating: significantly impaired
Pharmacokinetic study; IP 3 mg/kg
  AUC: 384 ng/h/mL
  half-life: 36 ± 6 min
  mean Cmax: 590 ng/mL
Pharmacokinetic study; IP vs IV, (AUCt/Dip)/(AUC∞/Div)
  bioavailability F%: 114 ± 63%
Pharmacokinetic study; IV 1.2 mg/kg
  blood clearance: high
  volume distribution: moderate
Pharmacokinetic study; read-out: mean Cmax, IP 3 mg/kg, n=3
  Cmax: 1260 ± 740 nM
p300 bromodomain
  Kd: 0.167 ± 0.008 µM
MOLM13
  clonogenic growth: significantly impaired
[11]
  estimated stem cell frequency: significant decrease and 1/13
[12]
  ΔTm values: low
[13]
  number of colonies and cells in MC: dose dependent reduction
full-length CBP [14]
  FRAP recovery times: did not lead to decreased recovery times
CBP bromodomain [15]
  IC50: 0.17 µM
p300; 8h
  displacement of p300 from chromatin: did not see significant displacement
p300; 4 days, vs DMSO
  p300 occupancy: increased p300 occupancy
Isolated CBP bromodomain
  IC50: 0.6 ± 0.05 µM
MOLM13 cells
  synergism: less pronounced
[16]
  cell survival: did not affect cell survival
CBP bromodomain [17]
  ΔTm (stabilization of melting temperature): 7.8 ºC
[18]
  clonogenic growth: significantly reduced
full-length GFP-BRD4
  displacement of full-length BRD4: No displacement
BRD4(2) [19]
  ΔTm: 0.6 °C
CBP bromodomain [20]
  Kd: 0.151 ± 0.006 µM
[2]; combination with JQ1
  synergy (Chou-Talalay): strong synergy
[2]; combination with doxorubicin, except MOLM13
  synergy (Chou-Talalay): strong synergy
KASUMI-1
  clonogenic growth: significantly impaired
SEM cells
  clonogenic growth: significantly impaired
MLL-AF9+ AML cells [21]
  time of disease development in recipient mice: significantly later
[22]
  cytotoxicity: without significant cytotoxicity
KASUMI-1 cells [23]
  cell cycle effect: prominent G1 arrest
CBP
  Kd: 0.142 µM

## CBP bromodomain (domain or fragment)
H3K56ac peptide
  Kd: 13.8 µM
